Series [1] in a line: Octanol-water partition co-efficient, log D of the compound at pH 7.4 by HPLC analysis. Type of series: physicochemical.
Series [2] concerns the target T1, Corticotropin-releasing factor receptor 1 (Homo sapiens, UniProt P34998).
T1 sequence (P34998 whole entry): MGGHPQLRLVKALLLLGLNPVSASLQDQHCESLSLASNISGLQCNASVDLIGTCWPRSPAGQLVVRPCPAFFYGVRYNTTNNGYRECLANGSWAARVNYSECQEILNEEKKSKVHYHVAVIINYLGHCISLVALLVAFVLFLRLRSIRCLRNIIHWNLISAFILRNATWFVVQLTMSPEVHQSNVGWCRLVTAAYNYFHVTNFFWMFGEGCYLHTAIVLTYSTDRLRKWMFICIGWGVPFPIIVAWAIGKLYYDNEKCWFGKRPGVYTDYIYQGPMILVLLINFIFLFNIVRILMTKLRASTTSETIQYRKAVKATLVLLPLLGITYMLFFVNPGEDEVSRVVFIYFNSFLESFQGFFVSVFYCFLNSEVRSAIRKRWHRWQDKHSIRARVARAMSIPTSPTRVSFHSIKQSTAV
The experiment in a line: Displacement of [125I]-CRF from human CRF1 receptor expressed in CHO cellular membrane fraction after 1.5 hrs by liquid scintillation counting method. Type of series: cell-based.

Series [3] can be described thus: Cytotoxicity against human HepG2 cells assessed as rate of ATP content at 30 uM after 1 day by ATPLite-M assay relative to control. In kind it is cell-based. The following applies: read-out: Activity.
The subject of series [4] is Mus musculus. The experiment in a line: Ex vivo inhibition of [125I]-CRF binding to CRF1 receptor in mouse pituitary gland at 60 mg/kg, po after 1 hr by gamma scintillation counting method. Type of series: functional. The gist of the method:
(§1)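 Compound suspended in 0.5% methyl cellulose in water and dosed orally (10 mL/kg), 5 mice/group. Incubated with 100 pM ovine 125I-CRF at rt for 2 h, then GF/C filtration.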

For series [5], the system named is Mus musculus. The experiment in a line: Ex vivo inhibition of [125I]-CRF binding to CRF1 receptor in mouse frontal cortex at 60 mg/kg, po after 1 hr by gamma scintillation counting method. Type of series: functional. The gist of the method: as §1
Series [6] concerns Mus musculus. Description: Ex vivo inhibition of [125I]-CRF binding to CRF1 receptor in mouse olfactory bulb at 60 mg/kg, po after 1 hr by gamma scintillation counting method. In kind it is functional. The gist of the method: as §1
Series [7] in a line: Solubility of the compound in pH 6.8 phosphate buffer with bile acid by HPLC analysis. Type of series: physicochemical. The method in brief: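 DMSO stock of compound added to pH 6.8 phosphate buffer containing bile acid. After incubation, precipitate removed by filter-plate filtration; dissolved compound in filtrate quantified by HPLC.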
The test system of series [8] is Mus musculus. The experiment in a line: Suppression of stress-induced activation of hypothalamus-pituitary-adrenocortical axis in mouse assessed as reduction of plasma ATCH level at 60 mg/kg, po after 1 hr by immunoradiometric assay. Type of series: functional, organism-based. The gist of the method: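 Mice dosed orally with compound suspended in 0.5% methyl cellulose (10 mL/kg) 1 h before test. PBS given icv (5 µL/mouse); blood taken by decapitation 0.5 h later. Plasma separated by centrifugation at 4°C; ACTH measured by immunoradiometric assay. Mean ± SEM, n = 10, Dunnett's test vs vehicle.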

Series [9] concerns the target T2, Corticotropin-releasing factor receptor 2 (Homo sapiens) (UniProt Q13324).
T2 sequence (whole entry): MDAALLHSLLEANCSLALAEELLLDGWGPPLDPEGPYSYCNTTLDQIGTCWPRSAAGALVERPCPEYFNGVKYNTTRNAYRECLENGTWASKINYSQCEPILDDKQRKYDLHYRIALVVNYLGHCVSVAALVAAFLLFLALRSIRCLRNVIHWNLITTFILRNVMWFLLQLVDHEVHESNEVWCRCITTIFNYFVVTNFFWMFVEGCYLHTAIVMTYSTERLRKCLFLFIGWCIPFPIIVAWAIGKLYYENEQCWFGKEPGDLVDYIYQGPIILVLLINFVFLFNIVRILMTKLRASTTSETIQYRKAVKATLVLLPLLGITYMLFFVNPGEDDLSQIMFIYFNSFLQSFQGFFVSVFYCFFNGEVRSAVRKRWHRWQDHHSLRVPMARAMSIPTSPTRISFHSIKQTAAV
The experiment in a line: Binding affinity to human CRF2beta receptor up to 10 uM.

Series [10] has as its target T2, Corticotropin-releasing factor receptor 2 (Homo sapiens). Description: Binding affinity to human CRF2alpha receptor up to 10 uM.
For series [11], the system named is Mus musculus. Description: Ex vivo inhibition of [125I]-CRF binding to CRF1 receptor in mouse pituitary gland at 20 mg/kg, po after 1 hr by gamma scintillation counting method. Type of series: functional. The gist of the method:
as §1

Series [12] relates to Mus musculus. The experiment in a line: Ex vivo inhibition of [125I]-CRF binding to CRF1 receptor in mouse olfactory bulb at 20 mg/kg, po after 1 hr by gamma scintillation counting method. Type of series: functional. The gist of the method:
as §1

Series [13] relates to Mus musculus. Description: Ex vivo inhibition of [125I]-CRF binding to CRF1 receptor in mouse frontal cortex at 20 mg/kg, po after 1 hr by gamma scintillation counting method. In kind it is functional. The gist of the method: as §1

In brackets after ≈: the same amount, converted by molar mass. Activity calls are given as the source filed them. The calls are words filed in the database; no cut-off is given here. Some results are limits rather than exact numbers.

Take `CCCN(CCC)c1cccc2nc(Nc3c(C)cc(Cl)cc3C(C)C)n(C)c12`: the log distribution coefficient (logD) in series [1] worked out at 5.96. The molecule further had an IC50 in series [2] of 22 nM. Moreover, the viability at 24 h, 30 µM in [3] was 28%.
As to `CCCN(CCC)c1c(Cl)cc(Cl)c2nc(Nc3c(C)cc(Cl)cc3OC)n(C)c12`, the IC50 in [2] came out at 170 nM. The viability at 24 h, 30 µM in series [3] came out at 72%.
As for `CCCN(CCC)c1c(Cl)ccc2nc(Nc3c(C)cc(Cl)cc3OC)n(C)c12`, the half-maximal inhibitory concentration (IC50) in series [2] was > 10000 nM. Moreover, the viability at 24 h, 30 µM in series [3] came out at 86%.
In the same order, the values of `CCN(CC)c1ccc(C#N)c2nc(Nc3c(C)cc(Cl)cc3OC)n(C)c12` are 13 nM and 81%.
Molecule `CCCN(CCC)c1cccc2nc(Nc3c(C)cc(Cl)cc3OC)n(C)c12` returned a half-maximal inhibitory concentration (IC50) in [2] of 14 nM.
Molecule `CCN(CC)c1ccc(C)c2nc(Nc3c(C)cc(Cl)cc3OC)n(C)c12` returned an IC50 in series [2] of 7.6 nM. In addition, the viability at 24 h, 30 µM in series [3] stood at 72%.
For the molecule `COCCN(CCOC)c1cccc2nc(Nc3c(C)cc(Br)cc3OC)n(C)c12`, the 50% inhibitory concentration (IC50) in series [2] worked out at 65 nM. Besides, the viability at 24 h, 30 µM in series [3] is 92%.
In the same order, the values of `CCN(CC)c1ccc(-c2ccccc2)c2nc(Nc3c(C)cc(Cl)cc3OC)n(C)c12` are > 10000 nM and 92%.
In turn, `CCN(CC)c1cccc2nc(Nc3c(C)cc(Br)cc3OC)n(C)c12` displayed an IC50 in series [2] of 13 nM. In series [3], the viability at 24 h, 30 µM was 93%.
On to `CCCN(CCC)c1cccc2nc(Nc3c(C)cc(C)cc3C)n(-c3ccccc3)c12`, for which, in [1], the logD is 6.31. Moreover, in series [2], the IC50 was found to be 2200 nM. In addition, in series [3], the viability at 24 h, 30 µM was found to be 32%.
`CCCN(CCC)c1cccc2nc(Nc3c(C)cc(C)cc3C)oc12` displayed an IC50 in [2] of 990 nM. Moreover, the viability at 24 h, 30 µM in series [3] is 65%.
Regarding `CCCN(CCC)c1cccc2nc(Nc3c(C)cc(Br)cc3OC)n(C)c12`, the pH-dependent lipophilicity (logD) in [1] is 5.39. In series [2], this molecule gave an IC50 of 12 nM. For the same molecule, the viability at 24 h, 30 µM in series [3] was determined as 82%.
`CCCN(CCC)c1cccc2nc(Nc3c(C)cc(C)cc3C)[nH]c12`: in [2], the half-maximal inhibitory concentration (IC50) worked out at 2500 nM. Besides, the viability at 24 h, 30 µM in series [3] is 41%.
In the case of `CCCN(CCC)c1cccc2nc(Nc3c(C)cc(C)cc3C)n(C(C)C)c12`, the logD in series [1] turned out to be 5.9. The molecule further returned a concentration for half-maximal inhibition (IC50) in series [2] of 97 nM. Also, in series [3], the viability at 24 h, 30 µM was 10%.
Molecule `CCCN(CCC)c1cccc2nc(Nc3c(C)cccc3C)n(C)c12` came in with a concentration for half-maximal inhibition (IC50) in series [2] of 140 nM. Moreover, the viability at 24 h, 30 µM in [3] was found to be 72%.
In the case of `CCCN(CCC)c1ccc(Cl)c2nc(Nc3c(C)cc(Cl)cc3OC)n(C)c12`, the inhibition in vivo at 60 mg/kg in the series on Mus musculus [4] stood at 101%; in the series on Mus musculus [5] it was 86%; in the series on Mus musculus [6] it was 83%. The molecule further yielded a solubility in series [7] of 33 µg/mL (≈ 75.8 µM). Further, the result with Mus musculus [8] was Active. The outcome in series [9] and in series [10] was inactive.
`CCCN(CCC)c1cccc2nc(Nc3c(C)cc(C)cc3C)sc12` came in with a half-inhibitory concentration (IC50) in series [2] of 77 nM. Besides, in [3], the viability at 24 h, 30 µM is 75%.
Turning to `CCCCN(CCCC)c1cccc2nc(Nc3c(C)cc(Br)cc3OC)n(C)c12`, the concentration for half-maximal inhibition (IC50) in series [2] worked out at 14 nM. The viability at 24 h, 30 µM in [3] is 90%.
In the same order, the values of `CCCN(CCC)c1cccc2nc(Nc3ccc(C)cc3C)n(C)c12` are 84 nM and 79%.
On to `CCCN(CCC)c1cccc2nc(Nc3c(C)cc(C)cc3C)n(C)c12`, for which the logD in series [1] is 5.23. The molecule further returned an IC50 in [2] of 15 nM. The viability at 24 h, 30 µM in series [3] worked out at 89%.
Take `CCCN(CCC)c1ccc(C#N)c2nc(Nc3c(C)cc(Cl)cc3OC)n(C)c12`: the half-maximal inhibitory concentration (IC50) in series [2] was found to be 14 nM. In addition, the viability at 24 h, 30 µM in series [3] turned out to be 83%.
`CCN(c1cccc2nc(Nc3c(C)cc(Br)cc3OC)n(C)c12)C(C)C` gave an IC50 in series [2] of 11 nM. For the same molecule, in series [3], the viability at 24 h, 30 µM was determined as 87%.
With `CCN(CC)c1ccc(Cl)c2nc(Nc3c(C)cc(Cl)cc3OC)n(C)c12`, in series [3], the viability at 24 h, 30 µM came out at 76%.
Turning to `CCCN(CCC)c1cc(C)nc2c(-c3cnc(N(C)C)cc3C)c(C)nn12`, the inhibition in vivo at 20 mg/kg with Mus musculus [11] is 98%; with Mus musculus [12], 95%; with Mus musculus [13], 96%. The viability at 24 h, 30 µM in [3] was 51%.
`CCN(CC)c1ccc(OC)c2nc(Nc3c(C)cc(Cl)cc3OC)n(C)c12`: the IC50 in series [2] amounted to 13 nM. In addition, in series [3], the viability at 24 h, 30 µM is 5%.

The values are drawn from ChEMBL document CHEMBL3792361, “Design and Synthesis of Benzimidazoles As Novel Corticotropin-Releasing Factor 1 Receptor Antagonists” (J Med Chem, 2016).
